Test results reported in article PMC6106105 (Journal of the Endocrine Society, 2018).
Where two headings read alike, the source gives them in different places. Numbered stars: 1 amine (or outer) side, 2 acyl side, 3 side chain; on linkers, the order of the positions; unused ones are H or OH. Square brackets hold non-standard residues; d marks the D form. Side chains are listed from the residue outwards. Peptide text beside a SMILES is read from it. * marks the point of attachment. Ethylenediamine = C(CN[*:2])N[*:1]; Hyp = O=C(O)[C@@H]1C[C@@H](O)CN1; Phg = N[C@H](C(=O)O)c1ccccc1; CO = O=C([*:1])[*:2]; Bn = c1ccc(C*)cc1

Experiments:
GH4C1 cells = assay: Membrane potential; format: cell-based, rat; conditions: for hyperpolarization response (agonist, in words): 100 nM (Fig. 3A)
In short: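 Rat GH4C1 cells grown in F12 with 12.5% horse serum and 2.5% FBS, plated 150,000/well on poly-D-ornithine. Loaded 30 min with FLIPR Membrane Potential blue dye in HEPES-buffered saline, pH 7.4, then equilibrated 15 min at 37°C. After 30 s baseline, agonist was added and fluorescence read for 180 s (ex 530/em 565 nm). Output was F1/F0 minus control trace, averaged over three wells.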

rat Sstr2A [1] = target: T1, rat Sstr2A (Rattus norvegicus, UniProt P30680); assay: Sstr2A receptor internalization, cell surface ELISA in GH12C1-Sstr2A cells; format: cell-based; conditions: for Emax: read-out: Internalization Emax
T1 sequence (P30680 whole entry): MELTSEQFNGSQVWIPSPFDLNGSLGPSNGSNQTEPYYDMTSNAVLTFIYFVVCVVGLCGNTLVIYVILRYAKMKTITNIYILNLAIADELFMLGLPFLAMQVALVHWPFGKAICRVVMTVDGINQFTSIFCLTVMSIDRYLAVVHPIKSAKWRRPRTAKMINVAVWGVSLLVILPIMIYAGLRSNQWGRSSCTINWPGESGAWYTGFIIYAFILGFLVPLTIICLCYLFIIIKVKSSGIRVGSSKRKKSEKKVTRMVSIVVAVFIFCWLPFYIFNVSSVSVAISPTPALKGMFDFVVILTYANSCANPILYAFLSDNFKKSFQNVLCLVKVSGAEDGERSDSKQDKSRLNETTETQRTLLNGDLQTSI

rat Sstr2A [2] = target: T1, rat Sstr2A; format: cell-based; conditions: for Emax: read-out: cAMP Emax
rat Sstr2A [3] = target: T1, rat Sstr2A; assay: Membrane potential; format: cell-based; conditions: read-out: Hyperpolarization Emax

Compound	Emax (rat Sstr2A [1])	Emax (rat Sstr2A [2])	Emax at 0.1 µM (rat Sstr2A [3])	hyperpolarization response (agonist, in words) (GH4C1 cells)	other results
H-p-Chloro-Phe-D-Cys-β-(3-pyridyl)-Ala-D-Trp-Lys-tBu-Gly-Cys-2-Nal-NH2 trifluoroacetate salt [PRL-2915]					effect on hyperpolarization response produced by SS14 (GH4C1 cells; PRL-2915 (1 µM), SS14 (1 µM), 15 minutes pretreatment): eliminated most of the hyperpolarization response
Des-AA^1,2,5-[DTrp^8,IAmp^9,^125ITyr^11]-Cbm-SRIF [Rivier #27]				largely ineffective	
C[C@H](N)C(=O)NCC(=O)N[C@H]1CSSC[C@@H](C(=O)O)NC(=O)[C@H](CO)NC(=O)[C@H]([C@@H](C)O)NC(=O)[C@H](Cc2ccccc2)NC(=O)[C@H]([C@@H](C)O)NC(=O)[C@H](CCCCN)NC(=O)[C@H](Cc2c[nH]c3ccccc23)NC(=O)[C@H](Cc2ccccc2)NC(=O)[C@H](Cc2ccccc2)NC(=O)[C@H](CC(N)=O)NC(=O)[C@H](CCCCN)NC1=O [SS14, Somatostatin]	100%	100%	100%		

Continued, in another order:

Emax (rat Sstr2A [1])	Emax (rat Sstr2A [2])	Emax at 0.1 µM (rat Sstr2A [3])	Compound	hyperpolarization response (agonist, in words) (GH4C1 cells)	other results
100%	100%	107%	C[C@@H](O)[C@@H]1NC(=O)[C@H](CCCCN)NC(=O)[C@@H](Cc2c[nH]c3ccccc23)NC(=O)[C@H](Cc2ccccc2)NC(=O)[C@@H](NC(=O)[C@H](N)Cc2ccccc2)CSSC[C@@H](C(=O)N[C@H](CO)[C@@H](C)O)NC1=O [Octreotide, octreotide]	equivalent to that of SS14	
5%	100%		NCCCC[C@@H]1NC(=O)[C@@H](Cc2c[nH]c3ccccc23)NC(=O)[C@H](c2ccccc2)NC(=O)[C@@H]2C[C@@H](OC(=O)NCCN)CN2C(=O)[C@H](Cc2ccccc2)NC(=O)[C@H](Cc2ccc(OCc3ccccc3)cc2)NC1=O [SOM230, pasireotide diaspartate] (cyclo([Hyp]([CO-Ethylenediamine])[Phg][dW]KY(Bn)F); ring closure inferred)		Kd (rat Sstr2A [1]): 243 ± 63 nM; shift in SS14 potency for receptor internalization after SOM230 pretreatment (Schild-plot analysis) (rat Sstr2A [1]; SOM230 2 µM, 5-minute pretreatment, kept present throughout): 8.7 fold; EC50 (rat Sstr2A [2]): 58 ± 7 nM; Emax at 1 µM (rat Sstr2A [3]): 5%
